According to ChEMBL document CHEMBL1154279, “Cytotoxic compounds from the stems of Cinnamomum tenuifolium” (J Nat Prod, 2009):

Tests used:
[1] = test system: DU-145; test: Cytotoxicity against human DU145 cells after 72 hrs by XTT assay; assay type: functional, cell-based; details: DU-145, 24 h, in the assay text read “after 24 hrs” for “after 72 hrs”
[2] = test system: LNCaP; test: Cytotoxicity against human LNCAP cells after 72 hrs by XTT assay; assay type: functional, cell-based; details: 24 h, in the assay text read “after 24 hrs” for “after 72 hrs”
Summary of the method: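 Prostate cancer cells in RPMI-1640 with 10% FBS, 37 °C, 5% CO2, grown to 70–80% confluence and treated at 0.1–100 µM for 24, 48 and 72 h. XTT labeling for 4 h at 37 °C, absorbance 450 nm (reference 650 nm) against control wells. IC50 derived from the mean of eight wells; taxol and cisplatin served as positive controls.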

Row | SMILES | IC50 [1] [µM] | IC50 [2] [µM]
1 | CC(C)C1=CC(=O)[C@]2(C)O[C@@]1(O)[C@@H]1[C@H](C)CC[C@@H]12 [ALPINENONE] | 267 | 67.1
2 | C=C1OC(=O)/C(=C/CCCCCCCCCCCCCCCCCCCCCCCCCC)[C@@H]1O [ISOTENUIFOLIDE] | 84.1 | 42.7
3 | C=C1OC(=O)/C(=C\CCCCCCCCCCCCC)[C@@H]1O [OBTUSILACTONE A] | 68.4 | 36.4
4 | CC(=O)O[C@H]1C(=O)[C@@]2(C)[C@H]([C@H](OC(=O)c3ccccc3)[C@]3(O)C[C@H](OC(=O)[C@H](O)[C@@H](NC(=O)c4ccccc4)c4ccccc4)C(C)=C1C3(C)C)[C@]1(OC(C)=O)CO[C@@H]1C[C@@H]2O [PACLITAXEL] |  | 6.32
